We go through three molecules from paper PMC10879835 (Saudi Journal of Biological Sciences, 2024).

A short description of one data set: Anti-oxidant DPPH assay. As to conditions: 30 mins, absorbance at 515 nm. The gist of the method:
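Lipid-nanoparticle and solution formulations of the test compound were made as 1 mg/ml stocks in methanol and diluted to 1–50 ug/ml. Ascorbic acid was the control. Each dilution was mixed 1:1 by volume with 200 μM DPPH. Absorbance at 515 nm was read after 30 min against a methanol blank. % inhibition was taken […], and IC50 came from regression of mean % inhibition on log concentration.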
Background: DPPH is a stable violet radical that fades when it is reduced.

The next data set concerns α-amylase. The data set can be described thus: α-Amylase inhibitory assay. The format is biochemical. Conditions: at 100 µg/mL. The method, boiled down: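 DNS method. Test compound at 25, 50, 100 and 200 µg/ml, or acarbose at 100 µg/ml as reference, was preincubated 30 min with α-amylase diluted in 20 mM sodium phosphate buffer pH 6.9. 1% w/w starch was then added and the mix held 15 min at 37 ± 0.5 °C. The reaction was stopped with DNS reagent and heated 5 min in boiling water, then read at 540 nm. % inhibition was calculated against a no-sample control and a no-enzyme blank.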

The subject of the next data set is α-glucosidase. The data set can be described thus: α-Glucosidase inhibitory assay. The format is biochemical. The method, boiled down:
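Test sample was preincubated 15 min at 37 °C with α-glucosidase solution (1 U/mL in 0.1 M potassium phosphate buffer, pH 6.8). 5 mM p-nitrophenyl-α-D-glucopyranoside solution was added, with a further 15 min incubation. The reaction was stopped with 0.2 M sodium carbonate and read at 405 nm. Acarbose was the positive control. % inhibition came from control and blank absorbances.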

Data set [1] is described as follows: Solubility of MG in solid lipids and surfactants. The format is physicochemical. Conditions: in Labrafil M 2130 CS. The method, boiled down: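 1 g of each solid lipid was held in a vial on a magnetic stirrer above its melting point. Test compound was added in increments until saturation, and the amount dissolved was recorded. Samples were filtered through a 0.45 membrane to remove undissolved solid.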

Each structure is given as a SMILES string.

Take `O=C1O[C@H]([C@@H](O)CO)C(O)=C1O` [AA, ascorbic acid]: in “Anti-oxidant DPPH assay”, the “DPPH IC50” value came to 23.33 µg/mL.
`C[C@H]1O[C@H](O[C@H]2[C@H](O)[C@@H](O)[C@@H](O[C@H]3[C@H](O)[C@@H](O)C(O)O[C@@H]3CO)O[C@@H]2CO)[C@H](O)[C@@H](O)[C@@H]1N[C@H]1C=C(CO)[C@@H](O)[C@H](O)[C@H]1O` (stereo partly shown) [Acarbose] displayed a α-amylase inhibitory effect in the data set with α-amylase of 78.01 ± 7.45%. This molecule yielded a α-glucosidase inhibition in the data set with α-glucosidase of 63.43 ± 4.02%.
In the case of `O=c1c2cc(O)c(O)cc2oc2cc(O)c([C@@H]3O[C@H](CO)[C@@H](O)[C@H](O)[C@H]3O)c(O)c12` [Mangiferin], the “MG solubility in solid lipid” value in data set [1] came out at 77.63 ± 5.78 mg/g.
